Assay results from different studies.
Compare with care: the assays were run in different laboratories.
Target: Ephrin type-B receptor 4 (EPHB4, Homo sapiens, UniProt P54760)
One construct used (P54760 16-987): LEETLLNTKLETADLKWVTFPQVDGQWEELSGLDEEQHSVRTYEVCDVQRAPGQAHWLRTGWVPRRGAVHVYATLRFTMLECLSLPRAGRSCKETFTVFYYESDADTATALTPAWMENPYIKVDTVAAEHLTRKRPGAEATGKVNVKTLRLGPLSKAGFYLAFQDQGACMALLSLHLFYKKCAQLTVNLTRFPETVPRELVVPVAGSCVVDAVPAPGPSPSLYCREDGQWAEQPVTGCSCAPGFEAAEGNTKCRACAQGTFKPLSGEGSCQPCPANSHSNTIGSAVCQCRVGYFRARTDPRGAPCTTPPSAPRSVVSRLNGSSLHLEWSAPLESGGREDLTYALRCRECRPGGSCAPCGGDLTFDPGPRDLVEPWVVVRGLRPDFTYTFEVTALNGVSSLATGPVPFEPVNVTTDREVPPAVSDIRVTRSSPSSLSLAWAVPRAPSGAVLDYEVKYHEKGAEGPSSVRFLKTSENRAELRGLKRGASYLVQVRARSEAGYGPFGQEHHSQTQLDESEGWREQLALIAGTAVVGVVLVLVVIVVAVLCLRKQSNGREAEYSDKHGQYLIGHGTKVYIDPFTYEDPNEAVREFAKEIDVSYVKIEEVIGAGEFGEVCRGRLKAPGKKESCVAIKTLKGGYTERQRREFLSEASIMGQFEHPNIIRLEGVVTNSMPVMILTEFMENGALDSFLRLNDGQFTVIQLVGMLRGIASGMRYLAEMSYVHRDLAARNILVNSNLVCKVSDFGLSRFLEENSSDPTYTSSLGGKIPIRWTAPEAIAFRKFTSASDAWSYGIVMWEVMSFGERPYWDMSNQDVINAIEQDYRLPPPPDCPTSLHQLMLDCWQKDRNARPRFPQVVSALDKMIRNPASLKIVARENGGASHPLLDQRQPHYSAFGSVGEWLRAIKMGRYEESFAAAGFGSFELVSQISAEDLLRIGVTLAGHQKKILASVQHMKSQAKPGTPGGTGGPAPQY

Compound | observed | technique | concentration | remaining binding [%]
CN(C)c1nccc(-c2cnn3ncccc23)n1 | binding | – | 1 µM | 100
O=C(Nc1c[nH]nc1C(=O)NC1CCNCC1)c1cc(F)cc(F)c1 | binding | competition with immobilised ligand | 1 µM | 100
C[C@H](c1ccc(F)cc1)N(Cc1cccc(C(=O)O)c1)C(=O)c1cnc2ccccc2c1 | cell-free assay | competition with immobilised ligand | 1 µM | 100
COc1ncc2cc3ccccc3nc2c1C#N | cell-free assay | competition with immobilised ligand | 5 µM | 100
Cc1cc(C)c(-n2ccn3nc(-c4cccnc4)cc23)cc1NC(=O)c1cc(C#N)cc(S(F)(F)(F)(F)F)c1 | cell-free assay | competition with immobilised ligand | 0.1 µM | 99.6
Cc1cnc(Nc2ccc(C(=O)N3CCC(N4CCCC4)CC3)cc2)nc1-c1cc2ccccc2s1 | binding | competition with immobilised ligand | 1 µM | 27
CCCCN(CCCC)C(=O)CN1C[C@@H](c2cc(OC)c3c(c2)OCO3)[C@H](C(=O)O)[C@H]1CC(C)(C)CCC | cell-free assay | competition with immobilised ligand | 1 µM | 98.5
N[C@@H]1CCN(c2nccc(-c3cnn4ncccc34)n2)C1 | binding | – | 1 µM | 100
C[C@@H]1CN(c2cc(-c3n[nH]c4ccc(OC5(C)CC5)cc34)ncn2)C[C@H](C)O1 | cell-free assay | competition with immobilised ligand | 0.1 µM | 79
CNC(=O)[C@@H]1CC[C@@H](n2c(-c3ccc4cnccc4c3)nc3ccc(C(=O)NCc4cccc(C(N)=O)c4)cc32)C1 | binding | competition with immobilised ligand | 1 µM | 100
c1cncc(-c2cccc(Nc3nccc(NC4CCCCC4)n3)c2)c1 | binding | competition with immobilised ligand | 10 µM | 89
c1cnn2ncc(-c3ccnc(N4CCC45COC5)n3)c2c1 | binding | – | 1 µM | 92
CC1=C(C#N)C(c2ccc3c(c2)c(NC(=O)c2ccccc2C)nn3C)C(C#N)=C(C)N1 | cell-free assay | competition with immobilised ligand | 1 µM | 97
O=C(c1ccc(Nc2nccc(-c3cc4ccccc4s3)n2)cc1)N1CCC(N2CCCC2)CC1 | binding | competition with immobilised ligand | 1 µM | 87
CN(C)c1nccc(-c2cnc3ncccn23)n1 | binding | – | 1 µM | 100
FC(F)(F)Oc1cccc(-c2cnc3ccc(-c4ccncc4)nn23)c1 | cell-free assay | competition with immobilised ligand | 5 µM | 87
O=C(O)[C@@H]1[C@@H](Cn2nnc3ccccc3c2=O)CC[C@H]1C(=O)c1ccc(OCCC2CCOCC2)cc1 | cell-free assay | competition with immobilised ligand | 1 µM | 100
CN(c1nccc(-c2cnn3ncccc23)n1)C1CC1 | binding | – | 1 µM | 100
COc1cnc(Nc2cccc(S(N)(=O)=O)c2)nc1N1CCN(c2ccccc2)CC1 | binding | competition with immobilised ligand | 1 µM | 96
C[C@H]1CCN(c2nccc(-c3cnn4ncccc34)n2)C1 | binding | – | 1 µM | 100
O=C(c1ccc(Nc2ncc(Cl)c(-c3cc4ccccc4s3)n2)cc1)N1CCC(N2CCCC2)CC1 | binding | competition with immobilised ligand | 1 µM | 65
